Experimental data collected from several papers.

Structure (SMILES) | test | system | conditions | solubility
CCOc1ccc2cc(-c3nn(C(C)(C)C)c(N)c3C(N)=O)cnc2c1 | – | PBS | pH 6.5, 25 °C | 26 µM
COc1cc(Cl)c(C(=O)N[C@@H](CN[C@H]2CC[C@@H](N)CC2)Cc2ccc(C#N)cc2)cc1-c1ccc(CN[C@H](C)c2ccc(C)cc2)o1 | – | aqueous buffer | pH 6.5 | > 3070 µg/mL
Cc1n(Cc2ccc3ccccc3n2)c2ccccc2[n+]1Cc1ccc2ccccc2n1.[Cl-] | – | water | – | > 500 µg/mL
CC(=O)c1cccc(OCc2cc(C(=O)N(C)[C@@H](C)c3ccccn3)no2)c1 | – | PBS | – | 96 µM
Cc1cc(Nc2cccc(Cl)c2)n2nc(C(C)(F)F)nc2n1 | nephelometry | aqueous buffer | pH 6.5 | 77 to 150 µM
CC(C)CC(=O)N1CCC[C@H](COc2cccc3c2C(N)=NS(=O)(=O)[N-]3)C1.[Na+] | – | ethanol | – | 217000 µM
Cl.Clc1ccc2c(nc(N3CCNCC3)n2Cc2ccccc2)c1Cl | shake flask | aqueous buffer | 20 h, pH 6.5, 25 °C | 70 µM
COc1cc(/C=C/C(=O)CC(=O)/C=C/c2ccc(O)c(OC)c2)ccc1O | absorbance | water | – | 0.56 µg/mL
O=C(/C=C/c1ccc(CN(CCO)CCc2c[nH]c3ccccc23)cc1)NO | – | simulated gastric fluid | 48 h, pH 2, 25 °C, acidic | 4100 µg/mL
CC(C)(C)n1nc(-c2ccc3nc(OC4CC4)ccc3c2)c(C(N)=O)c1N | – | PBS | pH 6.5, 25 °C | 96.3 µM
COc1cc(OC)cc(N(CCNC(C)C)c2ccc3ncc(-c4cnn(C)c4)nc3c2)c1 | – | aqueous buffer | pH 7.65 | 150 µg/mL
C[C@]12CCCN1CC1=NNC(=O)c3cc(F)cc4[nH]c2c1c34 | – | ethanol | – | 49000 µg/mL
COc1ccc(Nc2nc(NCc3ccccc3)c3ccccc3n2)cc1F | – | aqueous buffer | pH 5 | 3.4 µg/mL
CCn1c(-c2nc3ccc(C(=O)N4CCCC(N)C4)cc3n2C)cc2ccccc21 (stereo not drawn) | – | aqueous buffer | – | 243 µM
CCOc1ccc2cc(-c3nn(C4CCCCC4)c(N)c3C(N)=O)cnc2c1 | – | PBS | pH 6.5, 25 °C | 34.3 µM
Cc1cc(F)cc(Nc2nc(NCc3ccccc3)c3ccccc3n2)c1 | – | aqueous buffer | pH 6.2 | < 0.01 µg/mL
Cc1ccc(-n2sc(=O)n(Cc3ccc(F)cc3)c2=O)cc1 | – | aqueous buffer | – | ~200 µM
CCCOC(=O)c1ccc(N)cc1 | – | PBS | pH 7.4 | 749 µg/mL
CCCCCCCCCCCCN1CCCC1=O | – | PBS | 48 h, pH 7.4, 25 °C | 21 µM
Cl.c1ccc(Cn2c(N3CCNCC3)nc3cc(-c4cc[nH]n4)ccc32)cc1 | shake flask | aqueous buffer | 20 h, pH 6.5, 25 °C | 195 µM
CN1CCC(N2CCCN(c3nccc4[nH]c(-c5ccc(F)c(F)c5)nc34)CC2)CC1 | shake flask | aqueous buffer | pH 6.5 | > 200 µM
COc1cccc2c(NCc3ccccc3)nc(NCc3ccccc3)nc12 | – | aqueous buffer | pH 5 | 3.2 µg/mL
O=C(Nc1cc(F)c(F)c(F)c1)c1ccc(F)c(S(=O)(=O)NCc2cccc(B(O)O)c2)c1 | – | aqueous buffer | pH 2 | 174 µg/mL
CSc1nc2nc(C)cc(Nc3ccc(C(F)(F)F)cc3)n2n1 | nephelometry | aqueous buffer | pH 6.5 | 19 to 38 µM
CN1CCN(C[C@H]2CCCN(c3nccc4[nH]c(-c5cc(F)cc(F)c5)nc34)C2)CC1 | shake flask | aqueous buffer | pH 6.5 | > 200 µM
Cc1ccc(F)cc1Nc1nc(NCc2ccccc2)c2ccccc2n1 | – | aqueous buffer | pH 7.4 | 0.04 µg/mL
CC[C@H](C)[C@H](NC(=O)[C@H](CCCNC(=N)N)NC(=O)[C@H](CCC(=O)O)NC(C)=O)C(=O)N[C@H]1CSSC[C@@H](C(=O)N[C@H](C(N)=O)[C@@H](C)O)NC(=O)[C@H](CCCNC(=N)N)NC(=O)[C@H](Cc2c[nH]cn2)NC(=O)[C@H](C)NC(=O)CNC(=O)[C@H](Cc2c[nH]c3ccccc23)NC(=O)[C@H](CC(=O)O)NC(=O)[C@H](CCC(N)=O)NC(=O)[C@H](Cc2c[nH]c3ccccc23)NC(=O)[C@H](C(C)C)NC1=O | – | PBS | pH 7.4 | 4290 µg/mL

Structure (SMILES) | test | system | conditions | solubility
Nc1cccc(S(=O)(=O)N2CCN(S(=O)(=O)c3ccc4c(c3)OCCO4)CC2)c1 | – | aqueous buffer | – | 4.1 µg/mL
COC(=O)C1=C(C)NC(C)=C(C(=O)OCCN(C)Cc2ccccc2)C1c1cccc([N+](=O)[O-])c1 (stereo not drawn) | – | FaSSIF | 24 h, pH 7.4, 37 °C | 227 µg/mL
CN1CCN(C2CCN(c3nccc4[nH]c(-c5cc(F)cc(F)c5)nc34)CC2)CC1 | shake flask | aqueous buffer | pH 6.5 | > 200 µM
CC[C@H](C)[C@H](NC(=O)[C@H](Cc1ccccc1)NC(=O)[C@H](Cc1ccc(O)cc1)NC(=O)[C@@H]1CCCN1C(=O)[C@@H](N)Cc1ccc(O)cc1)C(=O)N1CCC[C@H]1C(=O)N[C@H](CCCCN)C(=O)NCC(=O)N[C@H](CCCCN)C(=O)NCC(=O)N[C@@H](CCC(=O)O)C(=O)N[C@H](C(=O)N[C@@H](CC(N)=O)C(=O)N[C@@H](CC(C)C)[C@@H](O)CC(=O)N[C@H](C(=O)N[C@@H](C)C(=O)N[C@@H](CCC(=O)O)C(=O)N1CCC[C@@H]1C(=O)N[C@@H](CCCCNC(=O)CCC(=O)O[C@H]1CC[C@@]2(C)C(=CC[C@H]3[C@@H]4CC[C@H]([C@H](C)CCCC(C)C)[C@@]4(C)CC[C@@H]32)C1)C(N)=O)C(C)C)C(C)C | – | aqueous buffer | pH 6.5 | > 718 µg/mL
O=C(Nc1ccc(S(=O)(=O)N2CCC(Cl)CC2)cc1)c1ccc([N+](=O)[O-])o1 | – | aqueous buffer | pH 5 | 3.8 µg/mL
CCC(F)(F)c1nc2nc(C)cc(Nc3ccc(C(F)(F)F)cc3)n2n1 | nephelometry | aqueous buffer | pH 6.5 | 17 to 34 µM
COc1c(Cl)cccc1Nc1nc(NCc2ccccc2)c2ccccc2n1 | – | aqueous buffer | pH 5 | 0.5 µg/mL
CNC(=O)c1ccc(N(Cc2ccc(C3CCCCC3)cn2)C(=O)[C@H]2CCN2S(=O)(=O)c2c(F)c(F)c(F)c(F)c2F)cc1O | – | simulated intestinal fluid | – | 131 µg/mL
CCCCOC(=O)c1ccc(N)cc1 | – | PBS | pH 7.4 | 226 µg/mL
Brc1ccc2c(c1)nc(C1CCNCC1)n2Cc1ccccc1 | shake flask | aqueous buffer | 20 h, pH 6.5, 25 °C | 110 µM
N=C(N)N1CC=C(c2coc(C(=O)Nc3ccc(C4=CCN(C(=N)N)CC4)c(F)c3)c2)CC1 | shake flask | aqueous buffer | pH 7.4 | 58 µg/mL
CC(C)C[C@H](NC(=O)[C@H](CCc1ccccc1)NC(=O)CN1CCOCC1)C(=O)N[C@@H](Cc1ccccc1)C(=O)N[C@@H](CC(C)C)C(=O)[C@@]1(C)CO1 | – | PBS | 24 h, pH 7.4 | 1.12 µg/mL
Brc1cccc2c(NCc3ccccc3)nc(NCc3ccccc3)nc12 | – | aqueous buffer | pH 6.2 | 0.13 µg/mL
CC(C)Oc1ccc2cc(-c3nn(C(C)(C)C)c(N)c3C(N)=O)cnc2c1 | – | PBS | pH 6.5, 25 °C | > 100 µM
Cc1ccc(Nc2nc(NCc3ccccc3)c3ccccc3n2)cc1F | – | aqueous buffer | pH 5 | 0.13 µg/mL
Cc1cccc(C(=O)Nc2cccc(NC(=O)c3ccccc3)c2)c1 | – | aqueous buffer | – | < 0.03 µM
Clc1ccc2c(c1)nc(NCc1ccccn1)n2Cc1ccccc1 | shake flask | aqueous buffer | 20 h, pH 6.5, 25 °C | 15 µM
O=C(c1ccccn1)N(Cc1cccs1)C1(C(=O)NC2CCCCC2)CCCCC1 | – | aqueous buffer | pH 7.4 | 6.5 µg/mL
COc1cccc(OC)c1-c1cc(C(=O)N[C@@H](CC(C)C)C(=O)O)nn1-c1ccnc2cc(Cl)ccc12 | – | aqueous buffer | pH 7.4 | > 155 µg/mL
COCCc1nc2nc(C)cc(Nc3ccc(S(F)(F)(F)(F)F)cc3)n2n1 | nephelometry | aqueous buffer | pH 6.5 | 31 to 62 µM
COCc1nn(Cc2ccc(Cn3ccccc3=O)cc2)cc1C(=O)NCc1c(F)ccc(OC)c1F | – | FaSSIF | 4 h, pH 6.5 | 9 µg/mL
O=C(O)Cc1ccccc1Nc1c(Cl)cccc1Cl | – | PBS | pH 7.4 | 199 µM
CCc1nc2nc(C)cc(Nc3cccc(Cl)c3)n2n1 | nephelometry | aqueous buffer | pH 6.5 | 170 to 350 µM
O=C(Nc1cc(F)ccc1C(=O)O)c1ccc(-c2ccccc2)cc1 | shake flask | aqueous buffer | 24 h, pH 6.5, 25 °C | 5 µM
COc1cccc2c(NCc3ccccc3)nc(-n3c(=O)oc4ccccc43)nc12 | – | aqueous buffer | pH 5 | 0.02 µg/mL
COc1cccc(OC)c1-c1nc(C(=O)N[C@@H](CC(C)C)C(=O)O)cn1-c1ccnc2cc(Cl)ccc12 | – | aqueous buffer | pH 6.2 | > 52 µg/mL
CS(=O)(=O)N1CCN(Cc2cc3nc(-c4cccc5[nH]ncc45)nc(N4CCOCC4)c3s2)CC1 | – | FeSSIF | – | 6 µg/mL
